According to ChEMBL document CHEMBL4689842, “EUbOPEN Chemogenomics Library wave 1” (2021):

Test system: HEK-293T
Test: Multiplex assay against HEK293T;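 on Population Tubulin-Different-Phenotype (%): share of the cells with healthy nuclei that show this phenotype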
Format: toxicity, cell-based
Conditions: human
Method in brief: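 With compound added, live cells were imaged on a CQ1 microscope at 37°C and 5% CO2; staining with Hoechst33342, BioTracker Green Microtubule Cytoskeleton Dye, MitoTracker Red and Annexin V Alexa Fluor 680 had been done at seeding. The CellPathfinder machine-learning gating scheme split cells into Hoechst high-intensity objects or normal cells, normal cells into healthy, pyknosed or fragmented nuclei, and pyknosed cells into mitotic or apoptotic. The tubulin, mitochondrial-mass and membrane-permeability phenotypes are per cents of healthy-nucleus cells.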

[1] = 12 h, 1 µM, compound concentration 1 uM, replicate 1
[2] = 12 h, 1 µM, compound concentration 1 uM, replicate 2
[3] = 12 h, 10 µM, compound concentration 10 uM, replicate 1
[4] = 12 h, 10 µM, compound concentration 10 uM, replicate 2
[5] = 24 h, 1 µM, compound concentration 1 uM, replicate 1
[6] = 24 h, 1 µM, compound concentration 1 uM, replicate 2
[7] = 24 h, 10 µM, compound concentration 10 uM, replicate 1
[8] = 24 h, 10 µM, compound concentration 10 uM, replicate 2
[9] = 48 h, 1 µM, compound concentration 1 uM, replicate 1
[10] = 48 h, 1 µM, compound concentration 1 uM, replicate 2
[11] = 48 h, 10 µM, compound concentration 10 uM, replicate 1
[12] = 48 h, 10 µM, compound concentration 10 uM, replicate 2

In the case of `CC(C)OC(=O)N1CCC(Oc2ncnc3c2cnn3-c2ccc(S(C)(=O)=O)cc2F)CC1`, the “Population Apoptotic (%)” value [1] is reported as 57%, the “Population Fragmented Nuclei (%)” value [1] is reported as 8% and the “Population Healthy Nuclei (%)” value [1] is reported as 35%. For the same compound, the “Population Hoechst High Intensity Objects (%)” value [1] was 14%, the “Population Membrane Permeable-Phenotype (%)” value [1] was 4% and the “Population Mitochondria Different-Phenotype (%)” value [1] was 80%. The “Population Mitotic Cells (%)” value [1] was 42%, the “Population Normal (%)” value [1] was 85% and the “Population Pyknosed Nuclei (%)” value [1] was 56%. The “Population Tubulin-Different-Phenotype (%)” value [1] was 39%, the “Total Cell Count” value [1] was 225 and the “Population Apoptotic (%)” value [2] was 12%. The “Population Fragmented Nuclei (%)” value [2] was 5%, the “Population Healthy Nuclei (%)” value [2] was 49% and the “Population Hoechst High Intensity Objects (%)” value [2] was 4%. The “Population Membrane Permeable-Phenotype (%)” value [2] was 5%, the “Population Mitochondria Different-Phenotype (%)” value [2] was 11% and the “Population Mitotic Cells (%)” value [2] was 87%. The “Population Normal (%)” value [2] was 95%, the “Population Pyknosed Nuclei (%)” value [2] was 44% and the “Population Tubulin-Different-Phenotype (%)” value [2] was 9%. For the same compound, the “Total Cell Count” value [2] was 220, the “Population Apoptotic (%)” value [3] was 53% and the “Population Fragmented Nuclei (%)” value [3] was 16%. For the same compound, the “Population Healthy Nuclei (%)” value [3] was 32%, the “Population Hoechst High Intensity Objects (%)” value [3] was 18% and the “Population Membrane Permeable-Phenotype (%)” value [3] was 6%. The “Population Mitochondria Different-Phenotype (%)” value [3] was 93%, the “Population Mitotic Cells (%)” value [3] was 46% and the “Population Normal (%)” value [3] was 81%. The “Population Pyknosed Nuclei (%)” value [3] was 51%, the “Population Tubulin-Different-Phenotype (%)” value [3] was 61% and the “Total Cell Count” value [3] was 186. The “Population Apoptotic (%)” value [4] was 5%, the “Population Fragmented Nuclei (%)” value [4] was 5% and the “Population Healthy Nuclei (%)” value [4] was 45%. The “Population Hoechst High Intensity Objects (%)” value [4] was 3%, the “Population Membrane Permeable-Phenotype (%)” value [4] was 8% and the “Population Mitochondria Different-Phenotype (%)” value [4] was 15%. The “Population Mitotic Cells (%)” value [4] was 94%, the “Population Normal (%)” value [4] was 96% and the “Population Pyknosed Nuclei (%)” value [4] was 49%. For the same compound, the “Population Tubulin-Different-Phenotype (%)” value [4] was 20%, the “Total Cell Count” value [4] was 220 and the “Population Apoptotic (%)” value [5] was 51%. The “Population Fragmented Nuclei (%)” value [5] was 11%, the “Population Healthy Nuclei (%)” value [5] was 39% and the “Population Hoechst High Intensity Objects (%)” value [5] was 15%. For the same compound, the “Population Membrane Permeable-Phenotype (%)” value [5] was 4%, the “Population Mitochondria Different-Phenotype (%)” value [5] was 58% and the “Population Mitotic Cells (%)” value [5] was 48%. For the same compound, the “Population Normal (%)” value [5] was 84%, the “Population Pyknosed Nuclei (%)” value [5] was 48% and the “Population Tubulin-Different-Phenotype (%)” value [5] was 35%. For the same compound, the “Total Cell Count” value [5] was 254, the “Population Apoptotic (%)” value [6] was 11% and the “Population Fragmented Nuclei (%)” value [6] was 7%. The “Population Healthy Nuclei (%)” value [6] was 62%, the “Population Hoechst High Intensity Objects (%)” value [6] was 3% and the “Population Membrane Permeable-Phenotype (%)” value [6] was 9%. The “Population Mitochondria Different-Phenotype (%)” value [6] was 11%, the “Population Mitotic Cells (%)” value [6] was 88% and the “Population Normal (%)” value [6] was 96%. The “Population Pyknosed Nuclei (%)” value [6] was 29%, the “Population Tubulin-Different-Phenotype (%)” value [6] was 16% and the “Total Cell Count” value [6] was 277. The “Population Apoptotic (%)” value [7] was 46%, the “Population Fragmented Nuclei (%)” value [7] was 13% and the “Population Healthy Nuclei (%)” value [7] was 38%. The “Population Hoechst High Intensity Objects (%)” value [7] was 18%, the “Population Membrane Permeable-Phenotype (%)” value [7] was 1% and the “Population Mitochondria Different-Phenotype (%)” value [7] was 75%. The “Population Mitotic Cells (%)” value [7] was 53%, the “Population Normal (%)” value [7] was 81% and the “Population Pyknosed Nuclei (%)” value [7] was 48%. The “Population Tubulin-Different-Phenotype (%)” value [7] was 67%, the “Total Cell Count” value [7] was 194 and the “Population Apoptotic (%)” value [8] was 3%. For the same compound, the “Population Fragmented Nuclei (%)” value [8] was 4%, the “Population Healthy Nuclei (%)” value [8] was 65% and the “Population Hoechst High Intensity Objects (%)” value [8] was 3%. The “Population Membrane Permeable-Phenotype (%)” value [8] was 4%, the “Population Mitochondria Different-Phenotype (%)” value [8] was 22% and the “Population Mitotic Cells (%)” value [8] was 96%. For the same compound, the “Population Normal (%)” value [8] was 96%, the “Population Pyknosed Nuclei (%)” value [8] was 30% and the “Population Tubulin-Different-Phenotype (%)” value [8] was 29%. The “Total Cell Count” value [8] was 268, the “Population Apoptotic (%)” value [9] was 59% and the “Population Fragmented Nuclei (%)” value [9] was 14%. The “Population Healthy Nuclei (%)” value [9] was 48%, the “Population Hoechst High Intensity Objects (%)” value [9] was 16% and the “Population Membrane Permeable-Phenotype (%)” value [9] was 5%. The “Population Mitochondria Different-Phenotype (%)” value [9] was 21%, the “Population Mitotic Cells (%)” value [9] was 40% and the “Population Normal (%)” value [9] was 83%. For the same compound, the “Population Pyknosed Nuclei (%)” value [9] was 36%, the “Population Tubulin-Different-Phenotype (%)” value [9] was 25% and the “Total Cell Count” value [9] was 312. The “Population Apoptotic (%)” value [10] was 5%, the “Population Fragmented Nuclei (%)” value [10] was 8% and the “Population Healthy Nuclei (%)” value [10] was 79%. For the same compound, the “Population Hoechst High Intensity Objects (%)” value [10] was 3%, the “Population Membrane Permeable-Phenotype (%)” value [10] was 3% and the “Population Mitochondria Different-Phenotype (%)” value [10] was 4%. The “Population Mitotic Cells (%)” value [10] was 94%, the “Population Normal (%)” value [10] was 96% and the “Population Pyknosed Nuclei (%)” value [10] was 11%. The “Population Tubulin-Different-Phenotype (%)” value [10] was 17%, the “Total Cell Count” value [10] was 463 and the “Population Apoptotic (%)” value [11] was 50%. For the same compound, the “Population Fragmented Nuclei (%)” value [11] was 18%, the “Population Healthy Nuclei (%)” value [11] was 41% and the “Population Hoechst High Intensity Objects (%)” value [11] was 16%. The “Population Membrane Permeable-Phenotype (%)” value [11] was 3%, the “Population Mitochondria Different-Phenotype (%)” value [11] was 60% and the “Population Mitotic Cells (%)” value [11] was 49%. The “Population Normal (%)” value [11] was 83%, the “Population Pyknosed Nuclei (%)” value [11] was 39% and the “Population Tubulin-Different-Phenotype (%)” value [11] was 53%. For the same compound, the “Total Cell Count” value [11] was 237, the “Population Apoptotic (%)” value [12] was 11% and the “Population Fragmented Nuclei (%)” value [12] was 5%. The “Population Healthy Nuclei (%)” value [12] was 82%, the “Population Hoechst High Intensity Objects (%)” value [12] was 3% and the “Population Membrane Permeable-Phenotype (%)” value [12] was 4%. For the same compound, the “Population Mitochondria Different-Phenotype (%)” value [12] was 3%, the “Population Mitotic Cells (%)” value [12] was 88% and the “Population Normal (%)” value [12] was 96%. The “Population Pyknosed Nuclei (%)” value [12] was 11%, the “Population Tubulin-Different-Phenotype (%)” value [12] was 23% and the “Total Cell Count” value [12] was 480.
